From ChEMBL document CHEMBL1138856, “Synthesis and anti-human immunodeficiency virus activity of 4'-branched (+/-)-4'-thiostavudines” (J Med Chem, 2006)

Experiments:
[1] = Cytotoxicity against MT4 cells MTT assay; type: cell-based; details: human
Method in brief: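 Mock-infected MT-4 cells were cultured with various compound concentrations in parallel with the antiviral assay (4 days, 37 °C). Viability was read by MTT. The value is the concentration reducing viability by 50%.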

[2] = test system: Human immunodeficiency virus 1; assay: Antiviral activity against HIV1 3B in MT4 cells by MTT assay; type: functional, organism-based
[3] = Human immunodeficiency virus 1, 3B, MT4

Compound	CC50 [1] [µM]	EC50 [2, 3] [µM]	EC50 ([2]; mt4) [µM]
COC(=O)[C@@]1(CO)C=C[C@H](n2cc(C)c(=O)[nH]c2=O)S1 (racemic)	> 100	> 100	–
Cc1cn([C@H]2C=C[C@@H](CO)O2)c(=O)[nH]c1=O [STAVUDINE]	> 100	0.51	–
C#C[C@@]1(CO)C=C[C@H](n2cc(C)c(=O)[nH]c2=O)S1 (racemic)	–	–	0.74
C#C[C@@]1(CO)C=C[C@H](n2cc(C)c(=O)[nH]c2=O)S1 (stereo in doubt; (-)-29)	–	–	0.37
Cc1cn([C@H]2C=C[C@](CO)(C(N)=O)S2)c(=O)[nH]c1=O (racemic)	> 100	> 100	–
Cc1cn([C@H]2C=CC(CO)(CO)S2)c(=O)[nH]c1=O (racemic)	> 100	> 100	–
Cc1cn([C@H]2C=C[C@@](C#N)(CO)S2)c(=O)[nH]c1=O (racemic)	> 100	7.6	–
C#C[C@@]1(CO)C=C[C@H](n2cc(C)c(=O)[nH]c2=O)O1 [CENSAVUDINE]	> 100	0.06	–
C#C[C@@]1(CO)C=C[C@H](n2cc(C)c(=O)[nH]c2=O)S1 (stereo in doubt; (+)-29)	> 100	–	> 20
C=C[C@@]1(CO)C=C[C@H](n2cc(C)c(=O)[nH]c2=O)S1 (racemic)	> 100	> 100	–
